From ChEMBL document CHEMBL1128540, “Synthesis and quantitative structure-activity relationships of dequalinium analogues as K+ channel blockers: investigation into the role of the substituent at position 4 of the quinoline ring” (J Med Chem, 1995)

Columns and labels:
[1] = target: Small conductance calcium-activated potassium channel (Rattus norvegicus, UniProt P70604+P70606+P70605); assay: The SKCa-blocking action was assessed by its ability to inhibit the after hyperpolarization (AHP) in cultured rat sympathetic neurones; assay type: functional, cell-based; settings: sympathetic neuron
How it was run: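 SKCa block was read as inhibition of the after-hyperpolarization following action potentials in cultured rat sympathetic neurones. Each compound was tested at two to four concentrations on at least three cells, and IC50 was taken for 50% AHP inhibition. Concentrations above 10–30 μM were generally avoided. Dequalinium was included as reference in each series.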

[2] = Equieffective molar ratio(EMR) to that of the dequalinium, causing 50% inhibition of AHP(action potential).; assay type: functional
How it was run: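 AHP inhibition in cultured rat sympathetic neurones. Each compound was tested at two to four concentrations on at least three cells, with dequalinium run as reference in the same series (one to three compounds per series). EMR is the ratio of test compound to dequalinium concentration giving 50% AHP inhibition within the same experiment. Test concentrations above 10–30 μM were generally avoided.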

IC50 [1] [µM]	SMILES	EMR [2]
4.5	CC(=O)Nc1cc[n+](CCCCCCCCCC[n+]2ccc(NC(C)=O)c3ccccc32)c2ccccc12	5.5
1	Nc1c2c([n+](CCCCCCCCCC[n+]3c4c(c(N)c5ccccc53)CCCC4)c3ccccc13)CCCC2	0.9
0.74	Cc1cc(N)c2ccccc2[n+]1CCCCCCCCCC[n+]1c(C)cc(N)c2ccccc21.[Cl-].[Cl-] [DEQUALINIUM CHLORIDE]	1
2.4	c1ccc(Nc2cc[n+](CCCCCCCCCC[n+]3ccc(Nc4ccccc4)c4ccccc43)c3ccccc23)cc1	3.4
1.4	CN(C)c1cc[n+](CCCCCCCCCC[n+]2ccc(N(C)C)c3ccccc32)c2ccccc12	1.4
2.7	c1ccc(Oc2cc[n+](CCCCCCCCCC[n+]3ccc(Oc4ccccc4)c4ccccc43)c3ccccc23)cc1	6.5
0.52	c1ccc(CNc2cc[n+](CCCCCCCCCC[n+]3ccc(NCc4ccccc4)c4ccccc43)c3ccccc23)cc1	0.7
> 10	[O-]c1cc[n+](CCCCCCCCCC[n+]2ccc([O-])c3ccccc32)c2ccccc12	> 10
0.5	Nc1ccc2c(NCc3ccccc3)cc[n+](CCCCCCCCCC[n+]3ccc(NCc4ccccc4)c4ccc(N)cc43)c2c1	0.9
0.6	COc1cc(OC)c(CNc2cc[n+](CCCCCCCCCC[n+]3ccc(NCc4c(OC)cc(OC)cc4OC)c4ccccc43)c3ccccc23)c(OC)c1	1
1.4	CN(c1ccccc1)c1cc[n+](CCCCCCCCCC[n+]2ccc(N(C)c3ccccc3)c3ccccc32)c2ccccc12	1.7
1.4	Nc1cc[n+](CCCCCCCCCC[n+]2ccc(N)c3ccccc32)c2ccccc12	1.3
14.5	Cc1cc[n+](CCCCCCCCCC[n+]2ccc(C)c3ccccc32)c2ccccc12	26

SMILES	IC50 [1] [µM]	EMR [2]
COc1cc2c3cc1Oc1cc(ccc1O)C[C@@H]1c4c(cc(OC)c(O)c4Oc4ccc(cc4)C[C@@H]3N(C)CC2)CC[N+]1(C)C.[Cl-]	7.5	–
c1ccc2c(c1)ccc[n+]2CCCCCCCCCC[n+]1cccc2ccccc21	21	15
CC(=O)O[C@H]1C[C@@H]2CC[C@@H]3[C@H](CC[C@@]4(C)[C@H]3C[C@H]([N+]3(C)CCCCC3)[C@@H]4OC(C)=O)[C@@]2(C)C[C@@H]1[N+]1(C)CCCCC1.[Br-].[Br-] [PANCURONIUM BROMIDE]	6.8	–
